According to ChEMBL document CHEMBL4346684, “Synthesis and structure-bactericidal activity relationships of non-ketolides: 9-Oxime clarithromycin 11,12-cyclic carbonate featured with three-to eight-atom-length spacers at 3-OH” (Eur J Med Chem, 2019):
In brackets after ≈: the same amount, converted by molar mass.

Columns and labels:
Format in all cases: functional
Streptococcus pneumoniae [1] = experiment: Antimicrobial activity against erythromycin-susceptible Streptococcus pneumoniae ATCC 49619 incubated in CAMHB medium for 20 to 24 hrs by two-fold microbroth dilution method
Streptococcus pneumoniae [2] = experiment: Antimicrobial activity against mef-encoded erythromycin resistant Streptococcus pneumoniae PU09 incubated in CAMHB medium for 20 to 24 hrs by two-fold microbroth dilution method
Streptococcus pneumoniae [3] = experiment: Antimicrobial activity against constitutively erythromycin resistant Streptococcus pneumoniae PU27 expressing c-erm incubated in CAMHB medium for 20 to 24 hrs by two-fold microbroth dilution method
Summary of the method: (§1)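 Purified fresh Streptococcus isolate at about 5×10^5 CFU/ml final in CAMHB with 5% horse serum, 35 °C for 20–24 h. […] Each run included ATCC strains and reference antibiotics as QC, plus an antibiotic-free growth control.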

Streptococcus pyogenes [4] = experiment: Antimicrobial activity against constitutively erythromycin resistant Streptococcus pyogenes A2 expressing c-erm incubated in CAMHB medium for 20 to 24 hrs by two-fold microbroth dilution method; summary of the method: as §1
Streptococcus pyogenes [5] = experiment: Antimicrobial activity against erythromycin-susceptible Streptococcus pyogenes A3 incubated in CAMHB medium for 20 to 24 hrs by two-fold microbroth dilution method
Staphylococcus aureus [6] = experiment: Antimicrobial activity against erythromycin-susceptible Staphylococcus aureus ATCC 29213 incubated in CAMHB medium for 20 hrs by two-fold microbroth dilution method; conditions: ATCC 29213, 20 h
Summary of the method: (§2)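 Clinical isolates and ATCC strains, purified by plate activation and used fresh; inoculum about 5×10^5 CFU/ml final. Grown in CAMHB at 35 °C for 20 h.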

Staphylococcus aureus [7] = experiment: Antimicrobial activity against inducibly erythromycin-resistant Staphylococcus aureus PU32 expressing i-ermA incubated in CAMHB medium for 20 hrs by two-fold microbroth dilution method; conditions: PU32, 20 h
Summary of the method: (§3)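 Purified fresh Staphylococcus isolate at about 5×10^5 CFU/ml final in CAMHB, 35 °C for 20 h. […] Each run included ATCC strains and reference antibiotics as QC, plus an antibiotic-free growth control.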

Staphylococcus aureus [8] = experiment: Antimicrobial activity against constitutively erythromycin resistant Staphylococcus aureus PU20 expressing c-ermC incubated in CAMHB medium for 20 hrs by two-fold microbroth dilution method; conditions: PU20, 20 h; summary of the method: as §3
Staphylococcus aureus [9] = experiment: Antimicrobial activity against inducibly erythromycin resistant Staphylococcus aureus PU64 expressing i-ermA incubated in CAMHB medium for 20 hrs by two-fold microbroth dilution method; conditions: PU64, 20 h; summary of the method: as §3
[10] = test system: Staphylococcus epidermidis; experiment: Antimicrobial activity against Staphylococcus epidermidis E1 incubated in CAMHB medium for 20 hrs by two-fold microbroth dilution method; conditions: E1, 20 h; summary of the method: as §2
Streptococcus pneumoniae [11] = experiment: Bactericidal activity against erythromycin-susceptible Streptococcus pneumoniae ATCC 49619 assessed as reduction in colony formation incubated in CAMHB medium for 20 to 24 hrs followed by 24 hrs subculturing in the medium without test compound
Streptococcus pneumoniae [12] = experiment: Ratio of MBC to MIC for erythromycin-susceptible Streptococcus pneumoniae ATCC 49619
Streptococcus pneumoniae [13] = experiment: Bactericidal activity against mef-encoded erythromycin resistant Streptococcus pneumoniae PU09 assessed as reduction in colony formation incubated in CAMHB medium for 20 to 24 hrs followed by 24 hrs subculturing in the medium without test compound
Haemophilus influenzae [14] = experiment: Antimicrobial activity against azithromycin-susceptible Haemophilus influenzae ATCC 49247 incubated in HTM broth medium for 20 to 24 hrs by two-fold microbroth dilution method
Haemophilus influenzae [15] = experiment: Bactericidal activity against azithromycin-susceptible Haemophilus influenzae ATCC 49247 assessed as reduction in colony formation incubated in HTM broth medium for 20 to 24 hrs followed by 24 hrs subculturing in the medium without test compound
Haemophilus influenzae [16] = experiment: Ratio of MBC to MIC for azithromycin-susceptible Haemophilus influenzae ATCC 49247
Streptococcus pneumoniae [17] = experiment: Ratio of MBC to MIC for mef-encoded erythromycin resistant Streptococcus pneumoniae PU09
Streptococcus pyogenes [18] = experiment: Antimicrobial activity against inducibly erythromycin resistant Streptococcus pyogenes 01-968 expressing i-ermA incubated in CAMHB medium for 20 to 24 hrs by two-fold microbroth dilution method
Streptococcus pyogenes [19] = experiment: Bactericidal activity against inducibly erythromycin resistant Streptococcus pyogenes 01-968 expressing i-ermA assessed as reduction in colony formation incubated in CAMHB medium for 20 to 24 hrs followed by 24 hrs subculturing in the medium without test compound
Streptococcus pyogenes [20] = experiment: Ratio of MBC to MIC for inducibly erythromycin resistant Streptococcus pyogenes 01-968 expressing i-ermA
Staphylococcus aureus [21] = experiment: Antimicrobial activity against constitutively erythromycin resistant and methicillin resistant Staphylococcus aureus PU20 expressing c-ermC incubated in CAMHB medium for 20 hrs by two-fold microbroth dilution method; conditions: PU20, 20 h
Summary of the method: (§4)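 Purified fresh Staphylococcus isolate at about 5×10^5 CFU/ml final in CAMHB, 35 °C for 20 h. Each run included ATCC strains and reference antibiotics as QC, plus an antibiotic-free growth control.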

Staphylococcus aureus [22] = experiment: Bactericidal activity against constitutively erythromycin resistant and methicillin-resistant Staphylococcus aureus PU20 expressing c-ermC assessed as reduction in colony formation incubated in CAMHB medium for 20 hrs followed by 24 hrs subculturing in the medium without test compound
Staphylococcus aureus [23] = experiment: Antimicrobial activity against inducibly erythromycin-resistant and methicillin resistant Staphylococcus aureus PU32 expressing i-ermA incubated in CAMHB medium for 20 hrs by two-fold microbroth dilution method; conditions: PU32, 20 h; summary of the method: as §4
Staphylococcus aureus [24] = experiment: Bactericidal activity against inducibly erythromycin-resistant and methicillin resistant Staphylococcus aureus PU32 expressing i-ermA assessed as reduction in colony formation incubated in CAMHB medium for 20 hrs followed by 24 hrs subculturing in the medium without test compound

SMILES	MIC (Streptococcus pneumoniae [1])	MIC (Streptococcus pneumoniae [2])	MIC (Streptococcus pneumoniae [3])	MIC (Streptococcus pyogenes [4])	MIC (Streptococcus pyogenes [5])	MIC (Staphylococcus aureus [6])	MIC (Staphylococcus aureus [7])	MIC (Staphylococcus aureus [8])	MIC (Staphylococcus aureus [9])	MIC [10]	MBC (Streptococcus pneumoniae [11])	Ratio (Streptococcus pneumoniae [12])	MBC (Streptococcus pneumoniae [13])	MIC (Haemophilus influenzae [14])	MBC (Haemophilus influenzae [15])	Ratio (Haemophilus influenzae [16])	Ratio (Streptococcus pneumoniae [17])	MIC (Streptococcus pyogenes [18])	MBC (Streptococcus pyogenes [19])	Ratio (Streptococcus pyogenes [20])	further results
C=CCO/N=C1\[C@H](C)C[C@@](C)(OC)[C@H](O[C@@H]2O[C@H](C)C[C@H](N(C)C)[C@H]2O)[C@@H](C)[C@H](OCC#Cc2cccnc2N)[C@@H](C)C(=O)O[C@H](CC)[C@@]2(C)OC(=O)O[C@@H]2[C@H]1C	4 µg/mL (≈ 4.99 µM)	8 µg/mL (≈ 9.99 µM)	32 µg/mL (≈ 40 µM)	64 µg/mL (≈ 79.9 µM)	4 µg/mL (≈ 4.99 µM)	64 µg/mL (≈ 79.9 µM)	256 µg/mL (≈ 320 µM)	256 µg/mL (≈ 320 µM)	64 µg/mL (≈ 79.9 µM)	256 µg/mL (≈ 320 µM)	–	–	–	–	–	–	–	–	–	–	–
C=CCO/N=C1\[C@H](C)C[C@@](C)(OC)[C@H](O[C@@H]2O[C@H](C)C[C@H](N(C)C)[C@H]2O)[C@@H](C)[C@H](OCC#Cc2cncnc2)[C@@H](C)C(=O)O[C@H](CC)[C@@]2(C)OC(=O)O[C@@H]2[C@H]1C	4 µg/mL (≈ 5.08 µM)	4 µg/mL (≈ 5.08 µM)	64 µg/mL (≈ 81.3 µM)	64 µg/mL (≈ 81.3 µM)	4 µg/mL (≈ 5.08 µM)	64 µg/mL (≈ 81.3 µM)	128 µg/mL (≈ 163 µM)	256 µg/mL (≈ 325 µM)	256 µg/mL (≈ 325 µM)	256 µg/mL (≈ 325 µM)	–	–	–	–	–	–	–	–	–	–	–
C=CCO/N=C1\[C@H](C)C[C@@](C)(OC)[C@H](O[C@@H]2O[C@H](C)C[C@H](N(C)C)[C@H]2O)[C@@H](C)[C@H](OCC#Cc2ccc(N)cn2)[C@@H](C)C(=O)O[C@H](CC)[C@@]2(C)OC(=O)O[C@@H]2[C@H]1C	4 µg/mL (≈ 4.99 µM)	8 µg/mL (≈ 9.99 µM)	64 µg/mL (≈ 79.9 µM)	128 µg/mL (≈ 160 µM)	4 µg/mL (≈ 4.99 µM)	64 µg/mL (≈ 79.9 µM)	128 µg/mL (≈ 160 µM)	> 256 µg/mL	> 256 µg/mL	> 256 µg/mL	–	–	–	–	–	–	–	–	–	–	–
C=CCO/N=C1\[C@H](C)C[C@@](C)(OC)[C@H](O[C@@H]2O[C@H](C)C[C@H](N(C)C)[C@H]2O)[C@@H](C)[C@H](OCC#Cc2cncc(N)c2)[C@@H](C)C(=O)O[C@H](CC)[C@@]2(C)OC(=O)O[C@@H]2[C@H]1C	4 µg/mL (≈ 4.99 µM)	8 µg/mL (≈ 9.99 µM)	128 µg/mL (≈ 160 µM)	128 µg/mL (≈ 160 µM)	4 µg/mL (≈ 4.99 µM)	64 µg/mL (≈ 79.9 µM)	256 µg/mL (≈ 320 µM)	256 µg/mL (≈ 320 µM)	128 µg/mL (≈ 160 µM)	256 µg/mL (≈ 320 µM)	–	–	–	–	–	–	–	–	–	–	–
C=CCO/N=C1\[C@H](C)C[C@@](C)(OC)[C@H](O[C@@H]2O[C@H](C)C[C@H](N(C)C)[C@H]2O)[C@@H](C)[C@H](OCC#Cc2ccnc(N)c2)[C@@H](C)C(=O)O[C@H](CC)[C@@]2(C)OC(=O)O[C@@H]2[C@H]1C	4 µg/mL (≈ 4.99 µM)	8 µg/mL (≈ 9.99 µM)	64 µg/mL (≈ 79.9 µM)	128 µg/mL (≈ 160 µM)	4 µg/mL (≈ 4.99 µM)	64 µg/mL (≈ 79.9 µM)	256 µg/mL (≈ 320 µM)	256 µg/mL (≈ 320 µM)	256 µg/mL (≈ 320 µM)	256 µg/mL (≈ 320 µM)	–	–	–	–	–	–	–	–	–	–	–
CC[C@H]1OC(=O)[C@H](C)[C@@H](OC(=O)NCCCc2cncc(N)c2)[C@H](C)[C@@H](O[C@@H]2O[C@H](C)C[C@H](N(C)C)[C@H]2O)[C@](C)(OC)C[C@@H](C)/C(=N\OC)[C@H](C)[C@H]2OC(=O)O[C@@]21C	0.25 µg/mL (≈ 0.304 µM)	4 µg/mL (≈ 4.87 µM)	–	–	–	–	–	–	–	–	0.5 µg/mL (≈ 0.608 µM)	2	8 µg/mL (≈ 9.73 µM)	256 µg/mL (≈ 311 µM)	256 µg/mL (≈ 311 µM)	1	–	–	–	–	–
C=CCO/N=C1\[C@H](C)C[C@@](C)(OC)[C@H](O[C@@H]2O[C@H](C)C[C@H](N(C)C)[C@H]2O)[C@@H](C)[C@H](O)[C@@H](C)C(=O)O[C@H](CC)[C@@]2(C)OC(=O)O[C@@H]2[C@H]1C	8 µg/mL (≈ 11.9 µM)	16 µg/mL (≈ 23.9 µM)	128 µg/mL (≈ 191 µM)	128 µg/mL (≈ 191 µM)	16 µg/mL (≈ 23.9 µM)	128 µg/mL (≈ 191 µM)	> 256 µg/mL	> 256 µg/mL	> 256 µg/mL	> 256 µg/mL	–	–	–	–	–	–	–	–	–	–	–
CC[C@H]1OC(=O)[C@H](C)[C@@H](OC(=O)CCNCCCc2ccc3c(c2)c(=O)c(C(=O)O)cn3C2CC2)[C@H](C)[C@@H](O[C@@H]2O[C@H](C)C[C@H](N(C)C)[C@H]2O)[C@](C)(OC)C[C@@H](C)/C(=N\OC)[C@H](C)[C@H]2OC(=O)O[C@@]21C	0.5 µg/mL (≈ 0.508 µM)	4 µg/mL (≈ 4.06 µM)	–	–	–	–	–	–	–	–	1 µg/mL (≈ 1.02 µM)	2	4 µg/mL (≈ 4.06 µM)	128 µg/mL (≈ 130 µM)	256 µg/mL (≈ 260 µM)	2	1	32 µg/mL (≈ 32.5 µM)	32 µg/mL (≈ 32.5 µM)	1	MIC (Staphylococcus aureus [21]): 128 µg/mL (≈ 130 µM); MBC (Staphylococcus aureus [22]): > 256 µg/mL; MIC (Staphylococcus aureus [23]): 128 µg/mL (≈ 130 µM); MBC (Staphylococcus aureus [24]): > 256 µg/mL
CC[C@H]1OC(=O)[C@H](C)[C@@H](OC(=O)CCNCCNc2cc3c(=O)c(C(=O)O)cn(C4CC4)c3cc2Cl)[C@H](C)[C@@H](O[C@@H]2O[C@H](C)C[C@H](N(C)C)[C@H]2O)[C@](C)(OC)C[C@@H](C)/C(=N\OC)[C@H](C)[C@H]2OC(=O)O[C@@]21C	2 µg/mL (≈ 1.96 µM)	8 µg/mL (≈ 7.84 µM)	–	–	–	–	–	–	–	–	4 µg/mL (≈ 3.92 µM)	2	8 µg/mL (≈ 7.84 µM)	128 µg/mL (≈ 125 µM)	128 µg/mL (≈ 125 µM)	1	1	16 µg/mL (≈ 15.7 µM)	32 µg/mL (≈ 31.4 µM)	2	MIC (Staphylococcus aureus [21]): > 256 µg/mL; MIC (Staphylococcus aureus [23]): 256 µg/mL (≈ 251 µM); MBC (Staphylococcus aureus [24]): > 256 µg/mL
CC[C@H]1OC(=O)[C@H](C)[C@@H](OC(=O)CCNC/C=C/c2cccnc2)[C@H](C)[C@@H](O[C@@H]2O[C@H](C)C[C@H](N(C)C)[C@H]2O)[C@](C)(OC)C[C@@H](C)/C(=N\OC)[C@H](C)[C@H]2OC(=O)O[C@@]21C	1 µg/mL (≈ 1.2 µM)	2 µg/mL (≈ 2.4 µM)	–	–	–	–	–	–	–	–	2 µg/mL (≈ 2.4 µM)	2	2 µg/mL (≈ 2.4 µM)	256 µg/mL (≈ 307 µM)	256 µg/mL (≈ 307 µM)	1	1	8 µg/mL (≈ 9.6 µM)	> 64 µg/mL	>8	MIC (Staphylococcus aureus [21]): > 256 µg/mL; MIC (Staphylococcus aureus [23]): 128 µg/mL (≈ 154 µM); MBC (Staphylococcus aureus [24]): > 256 µg/mL
